Activity calls are given as the source filed them. The rule behind the calls is not given here.
What was measured:
[1] = Antiproliferative activity against human MDA-MB-231 cells after 72 hrs by MTT assay; format: functional, cell-based; settings: MDA-MB-231, 72 h
How it was run: (§1)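 Cells in RPMI-1640 with 10% FBS, penicillin/streptomycin, 37 °C, 5% CO₂; seeded 3000-5000 cells/well, left overnight (16 h), then medium replaced with fresh medium holding serial dilutions in triplicate for 72 h. MTT read-out; viability = absorbance of treated/solvent control × 100%. Stattic served as reference.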

[2] = Antiproliferative activity against human A549 cells after 72 hrs by MTT assay; format: functional, cell-based; settings: A549, 72 h; how it was run: as §1
[3] = Antiproliferative activity against human MCF7 cells after 72 hrs by MTT assay; format: functional, cell-based; settings: MCF7, 72 h; how it was run: as §1
[4] = Antiproliferative activity against human HCT116 cells after 72 hrs by MTT assay; format: functional, cell-based; settings: HCT-116, 72 h; how it was run: as §1
MDA-MB-231 = assay: Potency index, ratio of stattic IC50 to compound IC50 for human MDA-MB-231 cells; format: functional
A549 = assay: Potency index, ratio of stattic IC50 to compound IC50 for human A549 cells; format: functional
MCF7 = assay: Potency index, ratio of stattic IC50 to compound IC50 for human MCF7 cells; format: functional
HCT-116 = assay: Potency index, ratio of stattic IC50 to compound IC50 for human HCT116 cells; format: functional
[5] = molecular target: Signal transducer and activator of transcription 3 (Homo sapiens) (UniProt P40763); assay: Inhibition of STAT3 dimer DNA binding activity in human MDA-MB-231 nuclear extract at 5 uM preincubated for 24 hrs followed by addition of [32P]hSIE by electrophoretic mobility shift assay
Signal transducer and activator of transcription 3 (Homo sapiens), sequence (P40763 whole entry): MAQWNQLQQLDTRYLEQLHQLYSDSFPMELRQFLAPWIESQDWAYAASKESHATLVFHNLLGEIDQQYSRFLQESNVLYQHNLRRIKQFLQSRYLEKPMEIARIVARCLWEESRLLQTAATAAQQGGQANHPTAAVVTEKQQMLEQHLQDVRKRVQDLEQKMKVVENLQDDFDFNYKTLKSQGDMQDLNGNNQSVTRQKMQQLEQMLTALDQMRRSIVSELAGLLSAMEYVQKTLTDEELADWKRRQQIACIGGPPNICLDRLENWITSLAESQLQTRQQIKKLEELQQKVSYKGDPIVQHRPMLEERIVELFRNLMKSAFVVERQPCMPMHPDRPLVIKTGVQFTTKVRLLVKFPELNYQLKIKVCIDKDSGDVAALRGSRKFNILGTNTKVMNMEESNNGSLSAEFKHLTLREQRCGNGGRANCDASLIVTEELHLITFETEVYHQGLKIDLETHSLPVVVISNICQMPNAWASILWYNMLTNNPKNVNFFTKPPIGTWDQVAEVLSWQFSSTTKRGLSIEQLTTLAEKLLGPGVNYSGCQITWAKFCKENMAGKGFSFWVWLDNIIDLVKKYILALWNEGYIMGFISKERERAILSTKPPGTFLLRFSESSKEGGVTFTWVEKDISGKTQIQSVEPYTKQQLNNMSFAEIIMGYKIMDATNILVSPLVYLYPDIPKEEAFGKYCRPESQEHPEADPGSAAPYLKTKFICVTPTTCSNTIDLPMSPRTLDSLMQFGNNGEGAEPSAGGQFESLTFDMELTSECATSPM
How it was run: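 Cells treated 24 h in fresh growth medium. Nuclear extracts of equal total protein incubated with ³²P-labelled hSIE oligonucleotide probe and resolved by EMSA; Stattic 5 µM as comparator.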

[6] = Antitumor activity against mouse 4T1 cells implanted in ICR mouse assessed as tumor growth inhibition at 1 mg/kg, ip administered once in 4 days for 11 days measured on day 12 relative to control; format: functional; settings: 4T1, ip, read-out: TGI
How it was run: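 Male ICR mice, 5 weeks old, inoculated with 2 × 10⁶ 4T1 cells at the right armpit. At 24 h, randomised into groups of 6 and dosed i.p.; vehicle PBS/DMSO (8:2) daily for 11 days. Killed day 12; tumours weighed; TI% = (1 − mean treated/mean control weight) × 100. Tumour p-STAT3 and STAT3 assessed by western blot.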

Mus musculus = assay: Toxicity in ICR mouse implanted with mouse 4T1 cells assessed as body weight loss at 1 mg/kg, ip administered once in 4 days for 11 days measured daily during compound dosing; format: organism-based; settings: in vivo
How it was run: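 4T1-bearing male ICR mice (5 weeks, 6/group), dosed i.p. with PBS/DMSO (8:2) vehicle control. Body weight recorded daily. BI% = (1 − mean treated/mean control body weight) × 100.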

SMILES	IC50 [1] [nM]	IC50 [2] [nM]	IC50 [3] [nM]	IC50 [4] [nM]	Ratio IC50 (MDA-MB-231)	Ratio IC50 (A549)	Ratio IC50 (MCF7)	Ratio IC50 (HCT-116)	inhibition [5]	inhibition in vivo at 1 mg/kg [6] [%]	Activity (Mus musculus)
Cc1cc(C)cc(Nc2cccc3c2S(=O)(=O)C=C3)c1	3120	4800	8800	> 10000							
O=S1(=O)C=Cc2cccc(Nc3ccc(Cl)cc3)c21	1210	1040	680	260	1.4 - 7.2	1.4 - 7.2	1.4 - 7.2	1.4 - 7.2			
O=S1(=O)C=Cc2ccc(Nc3cccc(C(F)(F)F)c3)cc21	1310	1440	2500	1370							
O=S1(=O)C=Cc2ccc(Nc3ccc(C(F)(F)F)cc3)cc21	1300	1140	1270	1340							
O=S1(=O)C=Cc2ccc(Nc3ccc(Cl)cc3)cc21	6720	2300	2670	4440							
COc1cc(Nc2ccc3c(c2)S(=O)(=O)C=C3)cc(OC)c1OC	1430	1880	2230	1420							
COc1cc(Nc2cccc3c2S(=O)(=O)C=C3)cc(OC)c1OC	990	950	930	1150							
O=[N+]([O-])c1ccc2c(c1)S(=O)(=O)C=C2	1680	4400	2360	1080					Active		
COc1cccc2c1C(=O)c1c(O)c3c(c(O)c1C2=O)C[C@@](O)(C(=O)CO)C[C@@H]3O[C@H]1C[C@H](N)[C@H](O)[C@H](C)O1 [DOXORUBICIN]										67	Toxic
COc1ccc(Nc2cccc3c2S(=O)(=O)C=C3)cc1	1040	2590	940	1990							
COc1ccc(Nc2ccc3c(c2)S(=O)(=O)C=C3)cc1	1400	1220	1210	1170							
Cc1ccc(Nc2cccc3c2S(=O)(=O)C=C3)cc1	1560	2680	1890	4000							
O=S1(=O)C=Cc2cccc(Nc3ccc(F)c(F)c3)c21	1890	2500	950	680							
O=S1(=O)C=Cc2ccc(Nc3ccc(Cl)c(Cl)c3)cc21	890	3320	2230	2470							
O=S1(=O)C=Cc2cccc(Nc3ccccc3C(F)(F)F)c21	3900	4120	8100	5950							
COc1ccccc1Nc1cccc2c1S(=O)(=O)C=C2	2400	2590	5100	5000							
O=S1(=O)C=Cc2ccc(Nc3cccc(OC(F)(F)F)c3)cc21	2080	1370	2020	1980							
N#Cc1cccc(Nc2ccc3c(c2)S(=O)(=O)C=C3)c1	> 10000	> 10000	> 10000	> 10000							
O=S1(=O)C=Cc2cccc(Nc3ccc(Cl)c(Cl)c3)c21	1360	660	570	680							
O=S1(=O)C=Cc2cccc(Nc3ccc(OC(F)(F)F)cc3)c21	2100	1570	2690	2380							
O=S1(=O)C=Cc2cccc(Nc3cc(C(F)(F)F)cc(C(F)(F)F)c3)c21	3120	3840	5110	3600							
O=S1(=O)C=Cc2cccc(Nc3c(F)c(F)c(F)c(F)c3F)c21	4460	3480	2300	3370							
O=S1(=O)C=Cc2cccc(Nc3cccc(F)c3)c21	1910	2550	1120	1220							
O=S1(=O)C=Cc2cccc(Nc3ccc(C(F)(F)F)cc3)c21	1200	2440	1820	1440							
O=S1(=O)C=Cc2ccc(Nc3ccc(F)c(F)c3)cc21	3050	1550	2610	3020							

— ChEMBL document CHEMBL3877271, “Antagonizing STAT3 activation with benzo[b]thiophene 1, 1-dioxide based small molecules” (Eur J Med Chem, 2017)
